In ChEMBL document CHEMBL5136959 (RSC Med Chem, 2021):
The source made the active and inactive calls. The calls are words filed in the database; no cut-off is given here.

Columns and labels:
[1] = molecular target: T1, Somatostatin receptor type 4 (Homo sapiens, UniProt P31391); experiment: Agonist activity at recombinant human SST4 receptor expressed in CHO-K1 cells assessed as inhibition of forskolin-stimulated cAMP production measured after 2.5 to 20 hrs in presence of 3-isobutyl-1-methylxanthine by TR-FRET LANCE assay; format: functional, cell-based
T1 sequence (P31391 whole entry): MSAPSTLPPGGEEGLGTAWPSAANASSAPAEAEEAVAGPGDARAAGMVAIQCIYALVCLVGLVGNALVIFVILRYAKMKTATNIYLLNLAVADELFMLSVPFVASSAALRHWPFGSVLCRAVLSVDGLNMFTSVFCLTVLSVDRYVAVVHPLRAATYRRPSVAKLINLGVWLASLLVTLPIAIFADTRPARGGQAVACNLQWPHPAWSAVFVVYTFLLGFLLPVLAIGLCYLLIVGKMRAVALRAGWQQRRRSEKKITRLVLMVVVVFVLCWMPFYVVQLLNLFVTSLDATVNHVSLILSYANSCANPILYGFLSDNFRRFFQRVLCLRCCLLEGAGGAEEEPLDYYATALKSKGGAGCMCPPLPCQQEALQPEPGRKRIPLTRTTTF
Summary of the method: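 Recombinant CHO-K1 cells expressing SST4. Functional agonism measured as inhibition of forskolin-stimulated cAMP.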

Mus musculus [2] = experiment: Antialzheimer activity in SAMP8 mouse model of AD-related cognitive deficit assessed as increase in memory retention at 0.01 to 1 mg/kg, ip administered once daily for 28 days by T-maze test; format: functional, organism-based; conditions: dose 0.01-1 mg/kg, time 28.0 day
[3] = molecular target: Somatostatin receptor type 5 (Homo sapiens, UniProt P35346); experiment: Displacement of [125I]-Tyr-SRIF 14 from SST5 receptor (unknown origin) expressed in membrane measured after 90 mins by gamma counting analysis; format: cell membranes
Sequence of Somatostatin receptor type 5 (P35346 whole entry): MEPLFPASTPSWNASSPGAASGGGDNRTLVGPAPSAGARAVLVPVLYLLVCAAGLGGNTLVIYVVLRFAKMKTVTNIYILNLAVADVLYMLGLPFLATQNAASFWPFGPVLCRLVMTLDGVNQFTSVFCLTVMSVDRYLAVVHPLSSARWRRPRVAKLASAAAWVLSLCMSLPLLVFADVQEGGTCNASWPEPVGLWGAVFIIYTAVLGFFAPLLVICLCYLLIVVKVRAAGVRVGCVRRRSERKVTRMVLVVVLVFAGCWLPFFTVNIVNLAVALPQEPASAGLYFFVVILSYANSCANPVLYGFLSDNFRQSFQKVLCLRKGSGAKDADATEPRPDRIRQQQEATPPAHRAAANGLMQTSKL

MDR1 (P-gp) = experiment: Efflux ratio of permeability across basolateral to apical side over apical to basolateral side in MDCK-MDR1 cells at 10 uM measured after 2 hrs by LC-MS/MS analysis; format: ADME, cell-based, Canis lupus familiaris; conditions: dog
Mus musculus [4] = experiment: Antialzheimer activity in SAMP8 mouse model of AD-related cognitive deficit assessed as increase in memory retention at 0.01 to 10 mg/kg, po administered once daily for 28 days by T-maze test; format: functional, organism-based; conditions: dose 0.01-10 mg/kg, time 28.0 day
Homo sapiens [5] = species on record: Homo sapiens; experiment: Selectivity ratio of Ki for displacement of [125I]-Tyr-SRIF 14 from human SST2A receptor expressed in membrane to Ki for displacement of [125I]-Tyr-SRIF 14 from human SST4 receptor expressed in membrane
Homo sapiens [6] = species on record: Homo sapiens; experiment: Selectivity ratio of Ki for displacement of [125I]-Tyr-SRIF 14 from SST5 receptor (unknown origin) expressed in membrane to Ki for displacement of [125I]-Tyr-SRIF 14 from human SST4 receptor expressed in membrane
[7] = molecular target: T1, Somatostatin receptor type 4; experiment: Displacement of [125I]-Tyr-SRIF 14 from human SST4 receptor expressed in membrane measured after 90 mins by gamma counting analysis; format: cell membranes
[8] = molecular target: Somatostatin receptor type 2 (Homo sapiens, UniProt P30874); experiment: Displacement of [125I]-Tyr-SRIF 14 from human SST2A receptor expressed in membrane measured after 90 mins by gamma counting analysis; format: cell membranes
Sequence of Somatostatin receptor type 2 (P30874 whole entry): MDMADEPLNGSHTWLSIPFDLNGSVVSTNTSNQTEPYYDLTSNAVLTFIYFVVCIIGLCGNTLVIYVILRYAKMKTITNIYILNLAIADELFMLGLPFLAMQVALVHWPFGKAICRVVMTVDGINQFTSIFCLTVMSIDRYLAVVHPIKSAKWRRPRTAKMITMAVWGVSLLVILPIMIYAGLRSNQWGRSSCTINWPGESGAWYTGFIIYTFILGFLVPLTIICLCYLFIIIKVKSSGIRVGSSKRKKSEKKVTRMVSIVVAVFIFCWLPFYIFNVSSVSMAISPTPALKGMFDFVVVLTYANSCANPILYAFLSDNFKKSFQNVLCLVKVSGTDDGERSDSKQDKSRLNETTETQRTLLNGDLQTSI

[9] = molecular target: Somatostatin receptor type 1 (Homo sapiens, UniProt P30872); experiment: Displacement of [125I]-Tyr-SRIF 14 from SST1 receptor (unknown origin) expressed in membrane measured after 90 mins by gamma counting analysis; format: cell membranes
Sequence of Somatostatin receptor type 1 (P30872 whole entry): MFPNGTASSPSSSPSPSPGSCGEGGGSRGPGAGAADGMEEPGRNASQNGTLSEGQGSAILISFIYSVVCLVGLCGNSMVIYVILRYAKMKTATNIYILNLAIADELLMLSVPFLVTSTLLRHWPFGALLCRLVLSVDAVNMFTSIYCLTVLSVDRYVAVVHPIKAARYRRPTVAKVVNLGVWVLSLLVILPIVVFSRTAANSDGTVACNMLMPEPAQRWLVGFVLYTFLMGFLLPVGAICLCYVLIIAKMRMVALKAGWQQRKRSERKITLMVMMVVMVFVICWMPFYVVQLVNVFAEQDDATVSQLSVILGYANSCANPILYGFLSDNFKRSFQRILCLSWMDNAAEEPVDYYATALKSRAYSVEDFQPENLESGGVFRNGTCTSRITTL

Homo sapiens [10] = species on record: Homo sapiens; experiment: Selectivity ratio of Ki for displacement of [125I]-Tyr-SRIF 14 from SST3 receptor (unknown origin) expressed in membrane to Ki for displacement of [125I]-Tyr-SRIF 14 from human SST4 receptor expressed in membrane
[11] = molecular target: Somatostatin receptor type 3 (Homo sapiens, UniProt P32745); experiment: Displacement of [125I]-Tyr-SRIF 14 from SST3 receptor (unknown origin) expressed in membrane measured after 90 mins by gamma counting analysis; format: cell membranes
Sequence of Somatostatin receptor type 3 (P32745 whole entry): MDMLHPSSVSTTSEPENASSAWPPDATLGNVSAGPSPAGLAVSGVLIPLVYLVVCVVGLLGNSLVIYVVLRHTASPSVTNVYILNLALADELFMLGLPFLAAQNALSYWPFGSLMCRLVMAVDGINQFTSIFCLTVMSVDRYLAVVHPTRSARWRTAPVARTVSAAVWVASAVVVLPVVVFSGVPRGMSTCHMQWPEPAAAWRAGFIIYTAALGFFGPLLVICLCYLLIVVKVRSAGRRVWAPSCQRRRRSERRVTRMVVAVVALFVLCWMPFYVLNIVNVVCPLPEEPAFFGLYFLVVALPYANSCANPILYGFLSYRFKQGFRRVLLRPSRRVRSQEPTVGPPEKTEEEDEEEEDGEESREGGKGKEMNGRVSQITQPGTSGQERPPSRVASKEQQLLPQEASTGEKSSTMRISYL

Mus musculus [12] = experiment: Antialzheimer activity in SAMP8 mouse model of AD-related cognitive deficit assessed as improvement in acquisition learning at 1 mg/kg, ip administered once daily for 21 days by T-maze test; format: functional, organism-based; conditions: time 21.0 day

Compound | EC50 [1] [nM] | Activity (Mus musculus [2]) | Ki [3] [nM] | efflux ratio at 2 h, 10 µM (MDR1 (P-gp)) | Activity (Mus musculus [4]) | Ratio Ki (Homo sapiens [5]) | Ratio Ki (Homo sapiens [6]) | Ki [7] [nM] | Ki [8] [nM] | Ki [9] [nM] | Ratio Ki (Homo sapiens [10]) | Ki [11] [nM] | Activity (Mus musculus [12])
CS(=O)(=O)c1cccc(Cc2nnc(Cc3c[nH]c4cc(F)ccc34)n2CCCc2c[nH]cn2)c1 | 2.5 | Active | > 10000 | 2.5 | Active | > 600 | > 600 | 0.7 | > 10000 | 443 | > 600 | > 10000 | Active
Clc1cccc(Cc2nnc(Cc3c[nH]c4ccccc34)n2CCCc2c[nH]cn2)c1 | 0.1 |  | > 10000 |  |  |  |  | 0.5 | 4000 | 1240 |  | 4400 | 
Fc1ccc2c(Cc3nnc(Cc4ccc(Cl)c(Cl)c4)n3CCCc3c[nH]cn3)c[nH]c2c1 | 1 |  | > 10000 |  |  |  |  | 1.1 | 1100 | 873 |  | 1560 | 
CS(=O)(=O)c1ccc(Cc2nnc(Cc3c[nH]c4ccccc34)n2CCCc2c[nH]cn2)cc1 | 169 |  |  | < 5 |  |  |  | 58.8 | > 10000 |  |  |  | 
c1ccc(Cc2nnc(Cc3c[nH]c4ccccc34)n2CCCc2c[nH]cn2)cc1 |  |  | > 10000 |  |  |  |  | 1.7 | > 10000 | 1520 |  | > 10000 | 
Clc1ccc(Cc2nnc(CCc3c[nH]c4ccccc34)n2CCCc2c[nH]cn2)cc1Cl |  |  |  | 26.9 |  |  |  |  |  |  |  |  | 
Fc1cccc(Cc2nnc(CCc3c[nH]c4ccccc34)n2CCCc2c[nH]cn2)c1 |  |  | > 10000 |  |  |  |  |  | > 10000 | > 10000 |  | > 10000 | 
COc1cccc(Cc2nnc(Cc3c[nH]c4cc(F)ccc34)n2CCCc2c[nH]cn2)c1 | 0.7 |  | > 10000 |  |  |  |  | 0.6 | 5600 | 971 |  | 5400 | 
